Results taken from PubChem BioAssay AID809 (SRMLSC, 2007).
Calls of active or inactive are those of the source.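 Rule for the calls: active = EC50 for reversing nicotinamide-shortened yeast lifespan at or below a set limit; inactive = EC50 above that limit.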

Tested on: S. cerevisiae DeaD BB579, nicotinamide rescue growth, OD615 48 h
Experiment: BB579 yeast growth restoration under nicotinamide – S. cerevisiae, yeast lifespan extension project, dose response (AID 809)
Procedure, shortened: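 System: S. cerevisiae DeaD strain BB579 / Medium: Glucose-containing restrictive synthetic medium (CSMM-D), shifted from galactose / Schedule: 4 h pre-incubation, 48 h exposure at 30 °C / Technique: optical density at 615 nm (absorbance) / Read-out: culture growth as lifespan proxy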

Structure (SMILES)	EC50
Cc1nn(C(C)(C)C)c(OC(=O)c2ccc(Br)o2)c1Sc1ccccc1	7.84 µM
O=C(NCCc1ccccn1)C(F)(F)C(F)(F)C(F)(F)C(F)(F)C(F)(F)C(F)(F)C(F)(F)C(F)F	> 10 µM (inactive)
CCCCn1c(=O)c(C(=O)Nc2cnccn2)c(O)c2ccccc21	3.01 µM
CCc1ccc(CC2S/C(=C(\C#N)C(C)=O)NC2=O)cc1 (stereo not drawn)	> 10 µM (inactive)
COc1ccc(N(C)C(=S)Nc2ccc3nc(C)c(C)nc3c2)cc1	> 10 µM (inactive)
O=C1CC(c2ccccc2)CC(O)=C1C=NCCN1CCNCC1 (stereo not drawn)	> 10 µM (inactive)
CCCCCC1CC1C(=O)N/N=C/c1ccc(N(C)C)cc1 (stereo not drawn)	> 10 µM (inactive)
COc1ccc(-c2noc(CSc3nnc(-c4ccncc4)n3-c3ccc(F)cc3)n2)cc1OC	> 10 µM (inactive)
COc1ccc(OC)c(C2C(C(C)=O)=C(O)C(=O)N2Cc2cccnc2)c1 (stereo not drawn)	> 10 µM (inactive)
C=C(C(=O)c1ccccc1)C(CC(=O)c1ccccc1)c1ccccc1 (stereo not drawn)	8.08 µM
CC(=O)c1c(C)[nH]c(C(=O)OC2CCCCC2=O)c1C (stereo not drawn)	> 10 µM (inactive)
CCC(=O)Nc1ccccc1Sc1ncnc2scc(-c3ccccc3)c12	> 10 µM (inactive)
CC(=C1C(=O)c2ccccc2C1=O)N1CCN(C/C=C/c2ccccc2)CC1	> 10 µM (inactive)
Cc1cc(C)cc(CC2CC(=O)N(c3ccc(Cl)cn3)C2=O)c1 (stereo not drawn)	> 10 µM (inactive)
CN1C/C(=C/c2cccnc2)C(=O)/C(=C/c2cccnc2)C1	> 10 µM (inactive)
O=C(NC(=S)Nc1nc2c(s1)CSc1ccccc1-2)c1ccccc1	> 10 µM (inactive)
CCOc1ccc(/C=C2/C(=O)NC(=O)N(CCc3ccc(F)cc3)C2=O)cc1	> 10 µM (inactive)
O=C(NCc1cccnc1)c1ccc(S(=O)(=O)N2CCCCC2)cc1	> 10 µM (inactive)
Cc1ccc(N2NC(=O)/C(=C\c3cc4c(cc3[N+](=O)[O-])OCO4)C2=O)cc1C	> 10 µM (inactive)
COc1ccc(CN2CCN(C(=O)COc3cccc(C)c3)CC2)c(OC)c1	> 10 µM (inactive)
CCCCC(CC)Cn1c2nc3ccccc3nc2c2c(=N)oc(C)nc21 (stereo not drawn)	> 10 µM (inactive)
Cc1ccccc1OC(=O)n1c(=S)oc2cc(Cl)ccc21	6.59 µM
CSc1ccc(S(=O)(=O)NCc2ccc(Cl)cc2Cl)cc1	> 10 µM (inactive)
C=CCN(CC=C)c1nc2ccccc2nc1C(C#N)C(=O)OC(C)C (stereo not drawn)	> 10 µM (inactive)
COc1cccc(/C=C/C(=O)c2c(O)cc(C)oc2=O)c1O	> 10 µM (inactive)
COc1c(Br)cc(Br)cc1/C=N/n1c(C)nnc1C	> 10 µM (inactive)

Structure (SMILES)	EC50
CC(=O)[C@H]1[C@H](c2cccc(Cl)c2)C(C#N)(C#N)[C@@H]2c3ccccc3C=CN21	8.71 µM
CCCc1cc(=O)oc2cc(C)c(CN3CCCC3)c(O)c12	6.15 µM
CC1CCCCC1NC(=O)/C(C#N)=C/c1ccccc1F (stereo not drawn)	7.11 µM
CN1OC(c2ccccc2)=C(CO)C1c1ccccc1 (stereo not drawn)	> 10 µM (inactive)
COc1cnc(-c2ccccn2)nc1Sc1cccc(Cl)c1	4.44 µM
Cc1ccnc(SCc2cc(=O)c(OC(=O)c3ccco3)co2)n1	8.45 µM
CNC(=O)/C(C#N)=C/c1c(F)cccc1Cl	7.85 µM
CC1=CS(=O)(=O)CC1Sc1nc2ccccc2[nH]1 (stereo not drawn)	> 10 µM (inactive)
O=C(Nc1ccc(Br)cn1)c1cccc(-c2cc3ccccc3oc2=O)c1	> 10 µM (inactive)
C/C(=N\NC(=O)c1cccc(Cl)c1)C1C(=O)c2ccccc2C1=O	> 10 µM (inactive)
COc1ccccc1-c1c(C)oc2cc(OC(=O)c3ccco3)ccc2c1=O	> 10 µM (inactive)
CC1Cc2ccccc2N1C(=O)Cn1cnc2ccccc2c1=O (stereo not drawn)	3.18 µM
COc1ccc(C(C)NC(=O)c2ccccc2)cc1 (stereo not drawn)	> 10 µM (inactive)
COC(=O)CSc1ncccc1-c1nc2ccccc2[nH]1	> 10 µM (inactive)
O=C(CCC1CCCC1)c1c(O)c2ccccc2oc1=O	> 10 µM (inactive)
O=C(Nc1cccnc1)c1c(O)c2cccc3c2n(c1=O)CC3	4.44 µM
Cc1ccc(CNc2nc3ccccc3s2)s1	> 10 µM (inactive)
CCc1ccc2nc(N3C(=O)C(O)=C(C(=O)c4ccco4)C3c3cccs3)sc2c1 (stereo not drawn)	9.41 µM
CN(C)C1(c2nnnn2CCOC(=O)Nc2ccc(Cl)cc2)CCCCC1	> 10 µM (inactive)
COc1ccccc1CN(Cc1nc2ccccc2c(=O)[nH]1)C(=O)Nc1cccc(C)c1	> 10 µM (inactive)
CC(c1ccccc1)N1CCn2c(nc3cc(NC(=O)c4cccs4)ccc32)C1 (stereo not drawn)	7.15 µM
CCOC(=O)c1cnc(-c2ccccc2)nc1Oc1ccc(Cl)cc1	> 10 µM (inactive)
O=C1c2ccccc2C(=O)N1c1ncc(Cc2ccc(Cl)cc2)s1	> 10 µM (inactive)
CC(C)CN=C(NS(=O)(=O)c1ccccc1)C(Cl)(Cl)Cl	3.99 µM
CN1CCN(C(=S)Nc2cc([N+](=O)[O-])ccc2Cl)CC1	> 10 µM (inactive)
CN1CCN(CC(=O)Nc2ccc(Cl)cc2Cl)CC1	> 10 µM (inactive)

Structure (SMILES)	EC50
Cn1c(=O)c2c(nc(Br)n2Cc2ccc3ccccc3c2)n(C)c1=O	> 10 µM (inactive)
COCCCNC(CC(=O)Nc1ccc(OC)cc1OC)C(=O)O (stereo not drawn)	> 10 µM (inactive)
CCCc1nc2c(c(=O)c3ccccc3n2C)c(=O)n1C1CCCCCC1	> 10 µM (inactive)
COc1cc(/C=c2\sc3nc(-c4ccncc4)nn3c2=O)ccc1OC(C)=O	> 10 µM (inactive)
Cc1ccc(-c2nc3ccc(Cl)cc3n2OC(=O)N(C)C)cc1	> 10 µM (inactive)
COC(=O)c1cc(=O)n(-c2ccccc2)c(=Nc2ccccc2)s1	> 10 µM (inactive)
O=C1C(C2=C(O)c3ccccc3C2=O)=Nc2ccccc21	1.7 µM
O=c1c2ccccc2nc(-c2ccc(Cl)c(Cl)c2)n1O	> 10 µM (inactive)
COCCCN(C(=S)Nc1cc(Cl)cc(Cl)c1)C(C)c1ccncc1 (stereo not drawn)	> 10 µM (inactive)
COc1ccc(CCN2C(=O)C(O)=C(C(=O)c3ccco3)C2c2cccs2)cc1OC (stereo not drawn)	8.94 µM
COCCN(CCOC)S(=O)(=O)c1ccc(C(=O)Nc2sc3c(c2C(N)=O)CCCCC3)cc1	> 10 µM (inactive)
CCC1CCCCN1S(=O)(=O)c1ccc(S(=O)(=O)N(Cc2cccs2)C2CC2)cc1 (stereo not drawn)	> 10 µM (inactive)
CC(C)C(c1nnnn1Cc1ccccc1)N1CCN(Cc2ccc3c(c2)OCO3)CC1 (stereo not drawn)	> 10 µM (inactive)
COCCOC(=O)/C(=C/c1ccc(OC(=O)c2ccccc2)cc1)C(C)=O	4.96 µM
COc1ccc2c(=O)c3c(=O)n(Cc4ccco4)c(-c4ccco4)nc3oc2c1	9.69 µM
Cn1c(=O)c(=O)n(C)c2cc(S(=O)(=O)N3CCN(Cc4ccccc4)CC3)ccc21	> 10 µM (inactive)
O=[N+]([O-])c1cc(S(=O)(=O)N2CCCCCC2)ccc1F	5.18 µM
N#Cc1ccc(-c2ccc(OCC(=O)NCCc3ccccc3)cc2)cc1	> 10 µM (inactive)
Oc1ccc(Br)cc1C=Nc1ccc2[nH]ncc2c1	> 10 µM (inactive)
Nc1sc(-c2ccccc2)cc1C(=O)O	> 10 µM (inactive)
CCOC(=O)c1c(NC(=O)C2C3C=CC(C3)C2C(=O)O)sc2c1CCC(CC)C2 (stereo not drawn)	> 10 µM (inactive)
CCOc1ccccc1/C=c1\sc2ncnn2c1=O	7.17 µM
O=C(c1ccccc1)C(CN1CCCC1)c1ccccc1 (stereo not drawn)	9.14 µM
CCOc1ccc(/C=C/C(=O)c2c(O)c3ccccc3oc2=O)cc1	> 10 µM (inactive)
O=S(=O)(Nc1cccc2c1CCCC2)c1ccc(Cl)cc1	> 10 µM (inactive)
CCCn1[nH]cc(SC)c(=O)c1=O	8.67 µM

Structure (SMILES)	EC50
COC(=O)c1sc(S(=O)(=O)Nc2ccc(Br)cc2)c(C(=O)OC)c1C	> 10 µM (inactive)
O=c1cc(-c2ccccc2Cl)oc2ccc([N+](=O)[O-])c(O)c12	7.35 µM
O=C1c2ccccc2NC(c2ccc(Cl)cc2Cl)N1O (stereo not drawn)	6.33 µM
COC(=O)C(=O)/C=C(\O)c1ccc(C)cc1	5.88 µM
O=C(O)Cc1ccc(N=Cc2c(O)ccc3ccccc23)cc1	3.85 µM
COC(=O)CC1=NN(c2ccccc2)C(=O)/C1=C\c1ccc(OC)cc1	> 10 µM (inactive)
Cc1cc(C)c(S(=O)(=O)c2ccccc2)c(OC(=O)c2ccc(Cl)cc2Cl)n1	7.48 µM
O=Cc1cccn1-c1sc2c(c1C(=O)O)CCCC2	> 10 µM (inactive)
CC(=C1C(=O)c2ccccc2C1=O)N1CCN(c2ccccn2)CC1	7.21 µM
COc1cc(OC)cc(-c2nc3ccccc3c(=O)n2OC(=O)c2ccccc2C)c1	> 10 µM (inactive)
Cc1ccc(C(C2=C(O)CC(C)(C)CC2=O)C2C(=O)CC(C)(C)CC2=O)o1 (stereo not drawn)	6.35 µM
CCN1CCCC1CNC(=O)COc1cc(=O)n(C)c2ccccc12 (stereo not drawn)	> 10 µM (inactive)
CCc1c(C)c(C#N)c2nc3ccccc3n2c1Cl	> 10 µM (inactive)
CN(C)/C=C(/C(=O)c1ccc(Cl)cc1Cl)S(=O)(=O)c1ccc(Cl)cc1	5.49 µM
COc1ccc(CC(=O)Nc2ccc3c(c2)CCC3)cc1S(=O)(=O)N1CCOCC1	> 10 µM (inactive)
CC1(C)CC(=O)c2sc(NS(C)(=O)=O)nc2C1	> 10 µM (inactive)
CC(C)(C)OC(=O)[C@H]1[C@H](c2ccc([N+](=O)[O-])cc2)C2(C(=O)c3ccccc3C2=O)C2c3ccccc3C=NN21 (stereo partly drawn)	8.16 µM
O=C1C=CCC(/C=C/c2ccccc2)O1 (stereo not drawn)	> 10 µM (inactive)
CCCCCOC(=O)CSc1nc2c(c(=O)[nH]c(=O)n2C)n1CCc1ccccc1	> 10 µM (inactive)
O=C(N/N=C/c1ccc(F)cc1)c1c(O)c2ccccc2[nH]c1=O	2.22 µM
O=C(NC(=S)NNS(=O)(=O)c1ccccc1)c1ccc([N+](=O)[O-])cc1	> 10 µM (inactive)
Cc1ccc(C(=O)c2no[n+]([O-])c2C(=O)c2ccc(C)cc2)cc1	> 10 µM (inactive)
CCOC(=O)C1C(=O)C(C(C)=O)C(=O)CC1CC(C)SCC (stereo not drawn)	2.06 µM
CCCn1c(SCC(=O)c2ccc3c(c2)NC(=O)CO3)nc2ccccc21	> 10 µM (inactive)
CN(c1ccccc1)c1nc2ccsc2c(=O)s1	> 10 µM (inactive)
